Screening results from PubChem BioAssay.
The entries come from a sample that favours hits as a whole.
A1 apoptosis 2 – A1 inhibitors via caspase activation, primary screen, cell-based, luminescence, HTS, two replicates; MEF A1-2A-BIM cells, caspase-Glo luminescence, 3 h; percent of clofoctol response, DMSO zero; caspase activation, % (test concentration not listed); 24,000 tested, under 10 active; in the data active means caspase activation above about 5.9%; inconclusive means no clear call, values can overlap the other calls; inactive means below about 2.2%
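Material: mouse embryonic fibroblasts co-expressing A1 and BIM (A1-2A-BIM), primed for A1 dependence / Quantity: 2500 cells/well / Buffer or medium: RPMI-1640 growth medium with 10% FBS / Doses: 50 nL compound per well, pinned / Schedule: 3 h compound exposure at 37 °C / Signal: Caspase-Glo luminescence (DEVD substrate) / Measure: Caspase-3/7 activation, seen as rise in luminescence signal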
INS-1E rescue – protection of INS-1E cells from cytokine death, primary screen, ATP luminescence, single point. protection from cytokine-induced ATP loss, % at 10 µM. AID 488910, 2010. hit rate 0.1% among 20,000. INS-1E cytokine-induced death, 48 h; normalised: neutral wells 0, positive control 100;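 active means mean replicate protection from cytokine-induced ATP loss at least 50% and at least 75% of replicates each reaching 50%; inconclusive means meets only one of the two criteria, mean or replicate share; inactive means fails both the mean and replicate share criteria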
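Assay system: INS-1E rat cells / Quantity: 8000 cells per well / Medium: RPMI without phenol red, 5% FBS / Probe or stimulus: three-cytokine cocktail (IFN-γ, TNF-α, IL-1β) / Dosing: one compound concentration, pin transfer / Timing: 48 h co-treatment, 10 min post-lysis read / Technique: CellTiter-Glo luminescence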
T cruzi HTS – inhibitors of intracellular Trypanosoma cruzi, primary screen, cell-based, plate reader, single point, set 2. intracellular Trypanosoma cruzi in host cells. hit rate 4.9% among 22,000. activity score (inhibition), % at 5.01 µM; in the data active means activity score above about 55%; inconclusive means no clear call, values can overlap the other calls;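 further: parasites and compound incubated about four days before reading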
Numbers stand for hits; n = inactive; u = inconclusive; x = no result given.

SMILES	A1 apoptosis 2	INS-1E rescue	T cruzi HTS
CCCC[C@H]1OB(O)C[C@H]2C1=C(COc1ccccc1)Cn1c(=O)n(-c3ccccc3)c(=O)n12	n	x	x
C[C@@H]1CN([C@@H](C)CO)C(=O)Cc2cc(NC(=O)Nc3ccc(C(F)(F)F)cc3)ccc2O[C@H]1CN(C)Cc1ccc(C(F)(F)F)cc1	n	x	x
COc1ccc(NC(=O)Nc2cccc3c2O[C@@H](CN(C)Cc2ccc(C(=O)Nc4ccccc4N)cc2)[C@H](C)CN([C@H](C)CO)C3=O)cc1	x	n	67
O=C(NO)c1ccc(C(=O)N/N=C/c2ccc3c(c2)OCCO3)cc1	n	n	n
C[C@@H]1CN([C@@H](C)CO)C(=O)c2cc(NC(=O)Nc3ccc4c(c3)OCO4)ccc2O[C@@H]1CN(C)Cc1ccc(C(=O)Nc2ccccc2N)cc1	x	n	n
Cc1nnc(Sc2ccc(/C=N/NC(=O)CCCCCCC(=O)NO)o2)n1C	n	x	x
C[C@H]1CN([C@@H](C)CO)C(=O)c2cccc(NC(=O)c3nc4ccccc4s3)c2O[C@H]1CN(C)Cc1ccc(C(=O)Nc2ccccc2N)cc1	n	n	79
C[C@H](CO)N1C[C@H](C)[C@H](CN(C)Cc2ccc(C(=O)Nc3ccccc3N)cc2)Oc2c(NC(=O)Nc3ccc4c(c3)OCO4)cccc2C1=O	n	n	n
O=C(CCCCCC(=O)N/N=C/c1ccc2ccccc2n1)NO	n	x	x
C[C@@H]1CN([C@H](C)CO)C(=O)c2cccc(NC(=O)C3CC3)c2O[C@H]1CN(C)Cc1ccc(Oc2ccccc2)cc1	x	n	63
C=CCOC(=O)C(=O)/C=C/C(C)(C)C	n	x	x
O=C(CCCCCCC(=O)Nc1ccccc1O)N/N=C/c1ccc(O)c(O)c1O	x	n	n
O=S(=O)(NC1CCN(Cc2cccc(OCCO)c2)CC1)c1cc(C(F)(F)F)ccc1Cl	n	x	x
Cc1ccc(S(=O)(=O)Nc2ccc3c(c2)C(=O)N([C@H](C)CO)C[C@H](C)[C@H](CN(C)Cc2ccc(C(F)(F)F)cc2)O3)cc1	n	n	69.2
C[C@@H]1CN([C@@H](C)CO)C(=O)Cc2cc(NS(=O)(=O)c3ccc(Cl)cc3)ccc2O[C@H]1CN(C)Cc1ccc2c(c1)OCO2	n	x	x
C[C@@H]1CCCCO[C@@H](CN(C)Cc2ccc(C(=O)Nc3ccccc3N)cc2)[C@@H](C)CN([C@H](C)CO)C(=O)c2cc(NS(=O)(=O)c3cccs3)ccc2O1	x	n	62
C[C@@H]1CN([C@H](C)CO)C(=O)Cc2cc(NC(=O)Cc3cn(C)c4ccccc34)ccc2O[C@@H]1CN(C)Cc1ccccc1	x	n	n
O=C(CCCCC(=O)N/N=C/c1ccc(-c2ccccc2)c(F)c1)NO	x	60	n
COc1ccc(NC(=O)Nc2cccc3c2O[C@H](CN(C)Cc2ccc(C(=O)Nc4ccccc4N)cc2)[C@@H](C)CN([C@@H](C)CO)C3=O)cc1	x	n	56
COc1ccc(NC(=O)Nc2ccc3c(c2)CC(=O)N([C@@H](C)CO)C[C@H](C)[C@H](CN(C)Cc2ccc(-c4ccccc4)cc2)O3)cc1	n	n	71
C[C@H]1CN([C@@H](C)CO)C(=O)Cc2cc(NS(=O)(=O)c3ccc(F)cc3)ccc2O[C@H]1CN(C)Cc1ccc(Cl)c(Cl)c1	x	n	n
COc1ccc(CN(C)C[C@H]2Oc3ccc(NC(=O)C4CCCCC4)cc3CC(=O)N([C@@H](C)CO)C[C@@H]2C)cc1	x	n	64
Cc1noc(C)c1S(=O)(=O)Nc1ccc2c(c1)C(=O)N([C@H](C)CO)C[C@H](C)[C@H](CN(C)Cc1ccc3c(c1)OCO3)O2	x	n	58
O=C1c2ccccc2[C@](Cc2ccccc2I)(C(=O)O)[C@H](c2ccc(CO)cc2)N1C1CCCCC1	n	x	x
O=C(/C=C/c1ccc(OCCCCc2ccccc2)cc1)NO	n	x	x
SMILES	A1 apoptosis 2	INS-1E rescue	T cruzi HTS
C[C@H](CO)N1C[C@H](C)[C@H](CN(C)Cc2ccc(C(=O)Nc3ccccc3N)cc2)Oc2ccc(NC(=O)Nc3ccc(C(F)(F)F)cc3)cc2C1=O	n	n	n
COC(=O)CCCCCCC(=O)N/N=C/c1ccc(Br)s1	n	n	n
Cc1ccc(S(=O)(=O)Nc2cccc3c2O[C@@H](CN(C)Cc2ccc4c(c2)OCO4)[C@@H](C)CN([C@H](C)CO)C3=O)cc1	x	n	n
Cc1ccc(S(=O)(=O)N(C)C[C@@H]2Oc3c(NC(=O)Nc4cccc5ccccc45)cccc3C(=O)N([C@@H](C)CO)C[C@H]2C)cc1	n	62	n
O=C(O)c1ccc(/C=N/NC(=O)c2ccc(C(=O)NO)cc2)cc1	n	n	n
C[C@H]1CN([C@@H](C)CO)C(=O)Cc2cc(NC(=O)Nc3ccccc3)ccc2O[C@@H]1CN(C)Cc1ccc(C(F)(F)F)cc1	n	n	n
COCCOC(=O)N1C(=O)[C@@]2(c3cc(C#CC4=CCCCC4)ccc31)[C@H](C(N)=O)[C@H]1C(=O)O[C@H](c3ccccc3)[C@H](c3ccccc3)N1[C@@H]2c1ccccc1OCCO	n	x	x
CC(C)NC(=O)Nc1ccc2c(c1)CC(=O)N([C@@H](C)CO)C[C@@H](C)[C@@H](CN(C)Cc1ccc(-c3ccccc3)cc1)O2	n	n	n
C[C@H](CO)N1C[C@H](C)[C@@H](CN(C)Cc2ccc(-c3ccccc3)cc2)Oc2ccc(NC(=O)Nc3ccc(C(F)(F)F)cc3)cc2CC1=O	n	x	x
COc1ccc(NC(=O)Nc2cccc3c2O[C@@H](CN(C)S(=O)(=O)c2ccc(OC)cc2)[C@H](C)CN([C@H](C)CO)C3=O)cc1	n	n	n
COc1ccc(S(=O)(=O)Nc2ccc3c(c2)C(=O)N([C@H](C)CO)C[C@@H](C)[C@@H](CN(C)C(=O)Nc2ccc(C(F)(F)F)cc2)OCCCC[C@@H](C)O3)cc1	n	x	x
[N-]=[N+]=NCc1ccccc1C[C@]1(C(=O)NCC(O)CO)N=C(c2ccc(OCCCO)cc2)O[C@H]1c1ccccc1 (some centres undefined)	n	x	x
COc1ccc(NC(=O)N(C)C[C@H]2Oc3c(NS(=O)(=O)c4ccc(F)cc4)cccc3C(=O)N([C@@H](C)CO)C[C@H]2C)cc1	n	n	64
COc1ccc(NC(=O)N(C)C[C@@H]2Oc3ncc(C#Cc4ccc(C(F)(F)F)cc4)cc3C(=O)N([C@H](C)CO)C[C@@H]2C)cc1	n	x	83
C[C@@H]1CCCCO[C@H](CN(C)Cc2ccc(C(F)(F)F)cc2)[C@@H](C)CN([C@H](C)CO)C(=O)c2cc(NS(=O)(=O)c3ccc(F)cc3)ccc2O1	n	n	56
O=C(CCCCCC(=O)N/N=C/c1ccoc1)NO	n	x	x
C[C@@H]1CN([C@@H](C)CO)C(=O)c2cccc(NC(=O)c3ccc(-c4nccs4)cc3)c2O[C@H]1CN(C)CC1CCCCC1	n	n	64
